We go through 32 compounds from ChEMBL document CHEMBL1177674, “2-acylamino-4,6-diphenylpyridine derivatives as novel GPR54 antagonists with good brain exposure and in vivo efficacy for plasma LH level in male rats” (Bioorg Med Chem, 2010).

The structures appear in SMILES notation.

A word on the IC50: it is the concentration at which inhibition is half-maximal. A word on the logD: it is the decadic logarithm of the distribution of all forms, ionised or not, between an organic phase and buffer at a given pH.

For series [1], the target named is T1, KiSS-1 receptor (Homo sapiens, UniProt Q969F8). Nature of the series: Displacement of [125I]metastin from human GPR54 receptor expressed in CHO cells. The series is classed as cell-based. The procedure, abridged:
(§1)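 Membranes came from CHO cells stably expressing human or rat GPR54. They were incubated with 135 pM 125I-metastin (40–54) plus compound for 60 min at 25 °C, in Tris binding buffer pH 7.4 with protease inhibitors and 1 mg/ml BSA. Samples were filtered through PEI-pretreated GF/C filters, buffer-washed, and the bound radioactivity was counted.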
(Loss of bound radioactivity is the signal in a displacement assay; it reports binding, not function.)

For series [2], the target named is KiSS-1 receptor (Rattus norvegicus, UniProt Q924U1). Nature of the series: Displacement of [125I]metastin from rat GPR54 receptor expressed in CHO cells. The series is classed as cell-based. The procedure, abridged:
as §1

Series [3] has as its system Caco-2. Put plainly: Ratio of permeability from basolateral to apical side to apical to basolateral side of human Caco-2 cells. The series is classed as ADME, cell-based. The procedure, abridged:
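Caco-2 monolayers were grown to confluence on collagen-coated polycarbonate Transwell membranes. Assay buffer was HBSS with 10 mmol/L HEPES, 15 mmol/L glucose and 1% BSA, pH 7.3–7.5. Compound was dosed apically or basolaterally at 37 °C, 5% CO2. Receivers were sampled at 1 and 2 h and donors at 2 h, in duplicate. A cell-free membrane corrected for nonspecific binding. The B-to-A/A-to-B ratio was derived.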
In general terms: Caco-2 cells form a polarised layer with tight junctions and transporters.

A short description of series [4]: Lipophilicity, log D at pH 7.4. It counts as physicochemical. The note with it: buffer.
Series [5] concerns Rattus norvegicus. Nature of the series: Decrease in leutinizing hormone level in castrated Wistar rat plasma at 0.22 mg/kg, iv for 5 times with 10 mins interval measured after 60 mins postdose by radioimmunoassay. It counts as functional. Set-up: scale not given: the % may be the effect or the level left. The procedure, abridged:
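Male Wistar rats, 11 weeks old, were castrated 7 days before testing. Compound was suspended at […] in 20% DMSO-40% PEG400. It was given at 0.22 mg/kg (0.8 ml/kg) via jugular catheter five times at 10 min intervals, for 1.1 mg/kg total. Vehicle served as control; n = 8 per group. Blood was drawn before dosing and at 25–180 min, then aprotinin–EDTA plasma was prepared. Values are means SE of eight.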

Series [6] addresses T1, KiSS-1 receptor. Nature of the series: Antagonist activity at human GPR54 receptor assessed as inhibition of metastin-induced calcium mobilization. The series is classed as functional. The procedure, abridged: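 Cells in MEM with 10% dFBS, penicillin and streptomycin, plated at 30,000 cells/well and cultured overnight. Loaded 60 min at 37 °C in Hepes-buffered saline (pH 7.4) containing 0.1% BSA, Fluo-3AM, 1.25 mM probenecid and 0.04% Pluronic F-127. Washed at 37 °C in the same buffer with BSA and probenecid. Ca²⁺ mobilization read on FLIPR.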
In general terms: Calcium assays in cells follow changes in intracellular calcium, usually with a dye or a luminescent sensor.

KiSS-1 receptor (Rattus norvegicus, UniProt Q924U1), sequence (Q924U1 whole entry): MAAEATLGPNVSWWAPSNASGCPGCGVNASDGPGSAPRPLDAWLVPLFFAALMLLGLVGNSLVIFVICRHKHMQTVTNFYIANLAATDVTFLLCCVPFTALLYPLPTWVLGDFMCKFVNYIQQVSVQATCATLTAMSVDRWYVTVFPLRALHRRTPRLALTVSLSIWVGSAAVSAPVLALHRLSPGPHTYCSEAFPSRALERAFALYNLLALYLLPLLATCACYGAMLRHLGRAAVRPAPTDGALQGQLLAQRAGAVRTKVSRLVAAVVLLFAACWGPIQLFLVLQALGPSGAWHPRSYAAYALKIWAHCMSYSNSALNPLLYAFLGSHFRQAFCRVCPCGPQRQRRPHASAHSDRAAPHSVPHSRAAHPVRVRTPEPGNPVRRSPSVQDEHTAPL
T1 sequence (Q969F8 whole entry): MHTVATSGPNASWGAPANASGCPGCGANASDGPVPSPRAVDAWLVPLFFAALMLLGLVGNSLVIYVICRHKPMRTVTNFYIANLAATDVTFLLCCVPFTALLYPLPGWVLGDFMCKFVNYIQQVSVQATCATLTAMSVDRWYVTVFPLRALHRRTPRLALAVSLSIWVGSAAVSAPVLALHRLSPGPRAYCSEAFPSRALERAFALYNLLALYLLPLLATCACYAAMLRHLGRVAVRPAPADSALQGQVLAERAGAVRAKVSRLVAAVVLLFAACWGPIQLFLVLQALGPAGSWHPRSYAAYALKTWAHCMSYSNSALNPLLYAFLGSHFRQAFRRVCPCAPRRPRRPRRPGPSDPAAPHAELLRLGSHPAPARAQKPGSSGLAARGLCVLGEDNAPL

`CC(CC(=O)Nc1cccc(-c2cc(-c3ccc(F)cc3O)nc(NC(=O)c3ccco3)c2C#N)c1)N(C)C` (racemic) registered an IC50 in series [1] of 18 nM.
On to `CN(C)CC(=O)Nc1cccc(-c2cc(-c3ccc(F)cc3O)nc(NC(=O)c3ccco3)c2C#N)c1`, for which the figures for the concentration for half-maximal inhibition (IC50) in series [2] and in series [1] were 130 nM and 12 nM, respectively. Besides, the Ratio in series [3] amounted to 1.4. The compound also yielded a log distribution coefficient (logD) in series [4] of 3.31.
In series [1], `CN1CCN(Cc2cccc(-c3cc(-c4ccc(F)cc4O)nc(NC(=O)c4ccco4)c3C#N)c2)CC1` showed an IC50 of 18 nM.
Same read-out and setting: under `CN1CCC[C@H]1CC(=O)Nc1cccc(-c2cc(-c3ccc(F)cc3O)nc(NC(=O)c3ccco3)c2C#N)c1` stands 18 nM; under `N#Cc1c(-c2cccc(N3CCCNCC3)c2)cc(-c2ccc(F)cc2O)nc1NC(=O)c1ccco1`, 7.3 nM.
`CN(C)CC(=O)Nc1cccc(-c2cc(-c3ccccc3O)nc(NC(=O)c3cccs3)c2C#N)c1`: the Ratio in series [3] was 1. In series [1], this compound gave an IC50 of 180 nM. Moreover, the logD in series [4] is 3.07.
With `N#Cc1c(-c2cccc(NC(=O)CCN)c2)cc(-c2ccc(F)cc2O)nc1NC(=O)c1cccs1`, the Ratio in series [3] is given as 49. This compound showed a logD in series [4] of 2.14.
For the compound `N#Cc1c(-c2cccc(NC(=O)C[C@H]3CCCN3)c2)cc(-c2ccc(F)cc2O)nc1NC(=O)c1ccco1`, the IC50 in series [2] was 38 nM; in series [1], 10 nM. The compound also displayed a logD in series [4] of 2.13.
`CC(C)NC(C)CC(=O)Nc1cccc(-c2cc(-c3ccc(F)cc3O)nc(NC(=O)c3ccco3)c2C#N)c1` (racemic) came in with an IC50 in series [1] of 9.7 nM.
In turn, `N#Cc1c(-c2cccc(NC(=O)CN)c2)cc(-c2ccc(F)cc2O)nc1NC(=O)c1ccco1` gave an IC50 in series [1] of 4.1 nM.
In turn, `CCNC(CC)CC(=O)Nc1cccc(-c2cc(-c3ccc(F)cc3O)nc(NC(=O)c3ccco3)c2C#N)c1` (racemic) yielded an IC50 in series [1] of 8 nM.
As to `N#Cc1c(-c2cccc(CN3CCNCC3)c2)cc(-c2ccc(F)cc2O)nc1NC(=O)c1ccco1`, in series [1], the IC50 worked out at 9.7 nM.
The same measure, in the same setting: under `CN1CCN(c2cccc(-c3cc(-c4ccc(F)cc4O)nc(NC(=O)c4ccco4)c3C#N)c2)CC1` stands 15 nM; under `CCN1CCN(Cc2cccc(-c3cc(-c4ccc(F)cc4O)nc(NC(=O)c4ccco4)c3C#N)c2)CC1`, 20 nM.
With `N#Cc1c(-c2cccc(N3CCNCC3)c2)cc(-c2ccc(F)cc2O)nc1NC(=O)c1ccco1`, the IC50 in series [2] amounted to 15 nM; in series [1], 3.6 nM; in series [6], 930 nM. Further, in series [3], the Ratio turned out to be 1.2. In series [4], this compound had a logD of 2.72. The compound further showed an Activity in series [5] of 32%.
In the case of `N#Cc1c(-c2cccc(NC(=O)C[C@@H]3CCCN3)c2)cc(-c2ccc(F)cc2O)nc1NC(=O)c1ccco1`, the values for the IC50 in series [2] and in series [1] were 26 nM and 7.9 nM, respectively. Besides, the logD in series [4] is 2.29.
For the compound `CN(C)CCNC(=O)c1cccc(-c2cc(-c3ccc(F)cc3O)nc(NC(=O)c3ccco3)c2C#N)c1`, the IC50 in series [1] is 20 nM.
Same read-out and setting: to `CCN(CC)CC(=O)Nc1cccc(-c2cc(-c3ccc(F)cc3O)nc(NC(=O)c3ccco3)c2C#N)c1` belongs 30 nM.
With `CNCC(=O)Nc1cccc(-c2cc(-c3ccc(F)cc3O)nc(NC(=O)c3ccco3)c2C#N)c1`, the IC50 in series [2] was 26 nM; in series [1], 8.4 nM. In series [4], this compound had a logD of 2.66.
Regarding `CCN(C)CCC(=O)Nc1cccc(-c2cc(-c3ccc(F)cc3O)nc(NC(=O)c3ccco3)c2C#N)c1`, in series [1], the half-inhibitory concentration (IC50) came out at 10 nM.
On the same count and under the same terms, under `CN(C)CCN(C)c1cccc(-c2cc(-c3ccc(F)cc3O)nc(NC(=O)c3ccco3)c2C#N)c1` stands 30 nM.
Take `CCN1CCN(c2cccc(-c3cc(-c4ccc(F)cc4O)nc(NC(=O)c4ccco4)c3C#N)c2)CC1`: the figures for the IC50 in series [2] and in series [1] were 47 nM and 11 nM, respectively. The Ratio in series [3] turned out to be 1. Besides, the logD in series [4] worked out at 4.1.
Compound `CCN(CC)C(C)CC(=O)Nc1cccc(-c2cc(-c3ccc(F)cc3O)nc(NC(=O)c3ccco3)c2C#N)c1` (racemic) had an IC50 in series [1] of 17 nM.
For `CN(C)CCC(=O)Nc1cccc(-c2cc(-c3ccc(F)cc3O)nc(NC(=O)c3ccco3)c2C#N)c1`, the IC50 in series [2] is 47 nM; in series [1] it was 10 nM. The Ratio in series [3] is reported as 4.3. The same compound showed a logD in series [4] of 2.95.
For `CNCCC(=O)Nc1cccc(-c2cc(-c3ccc(F)cc3O)nc(NC(=O)c3ccco3)c2C#N)c1`, the IC50 in series [2] stood at 20 nM; in series [1], 4.6 nM. In series [4], this compound came in with a logD of 2.13.
Turning to `CCN(CC)CCC(=O)Nc1cccc(-c2cc(-c3ccc(F)cc3O)nc(NC(=O)c3ccco3)c2C#N)c1`, the IC50 in series [1] came out at 16 nM.
`CCC(CC(=O)Nc1cccc(-c2cc(-c3ccc(F)cc3O)nc(NC(=O)c3ccco3)c2C#N)c1)N(CC)CC` (racemic) gave a 50% inhibitory concentration (IC50) in series [1] of 22 nM.
Take `N#Cc1c(-c2cccc(NC(=O)[C@H]3CCCN3)c2)cc(-c2ccc(F)cc2O)nc1NC(=O)c1ccco1`: the IC50 in series [1] was 16 nM.
`N#Cc1c(-c2cccc(NC(=O)CC3CCCCN3)c2)cc(-c2ccc(F)cc2O)nc1NC(=O)c1ccco1` (racemic) showed a half-maximal inhibitory concentration (IC50) in series [1] of 14 nM.
The same measure, in the same setting: to `N#Cc1c(-c2cccc(NC(=O)CN3CCCC3)c2)cc(-c2ccc(F)cc2O)nc1NC(=O)c1ccco1` belongs 15 nM.
The same measure, in the same setting: to `N#Cc1c(-c2cccc(CN3CCCNCC3)c2)cc(-c2ccc(F)cc2O)nc1NC(=O)c1ccco1` belongs 25 nM; to `CCNC(C)CC(=O)Nc1cccc(-c2cc(-c3ccc(F)cc3O)nc(NC(=O)c3ccco3)c2C#N)c1` (racemic), 10 nM.
